Calls of active or inactive are those of the source. The calls are words filed in the database; no cut-off is given here.
Tests used:
[1] = Selectivity ratio of IC50 for cytotoxicity against human L02 cells to IC50 for antiproliferative activity against human HepG2 cells; type: toxicity, cell-based; conditions: read-out: Ratio IC50
[2] = Selectivity ratio of IC50 for cytotoxicity against human L02 cells to IC50 for antiproliferative activity against human K562 cells; type: toxicity, cell-based; conditions: read-out: Ratio IC50
[3] = Selectivity ratio of IC50 for cytotoxicity against human PBMC cells to IC50 for antiproliferative activity against human K562 cells; type: toxicity, cell-based; conditions: read-out: Ratio IC50
[4] = tested on: K562; assay: Induction of cell cycle arrest in human K562 cells assessed as accumulation at G1 phase at 0.5 uM after 48 hrs by propidium iodide staining based flow cytometric analysis (reference value: 43.24 to 43.37%); type: functional
[5] = tested on: K562; assay: Induction of cell cycle arrest in human K562 cells assessed as accumulation at G2 phase at 1 uM after 48 hrs by propidium iodide staining based flow cytometric analysis (reference value: 10.96 to 12.03%); type: functional
[6] = tested on: K562; assay: Induction of cell cycle arrest in human K562 cells assessed as accumulation at S phase at 2 uM after 48 hrs by propidium iodide staining based flow cytometric analysis (reference value: 44.73 to 45.96%); type: functional
[7] = tested on: HepG2; assay: Induction of cell cycle arrest in human HepG2 cells assessed as accumulation at S phase at 0.5 uM after 48 hrs by propidium iodide staining based flow cytometric analysis (reference value: 33.22 to 33.58%); type: functional
[8] = tested on: HepG2; assay: Induction of cell cycle arrest in human HepG2 cells assessed as accumulation at S phase at 1 uM after 48 hrs by propidium iodide staining based flow cytometric analysis (reference value: 33.22 to 33.58%); type: functional
[9] = tested on: HepG2; assay: Induction of cell cycle arrest in human HepG2 cells assessed as accumulation at G2 phase at 1 uM after 48 hrs by propidium iodide staining based flow cytometric analysis (reference value: 16.48 to 16.97%); type: functional
Summary of the method: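 HepG2 cells were treated with 0, 0.50, 1.0 or 2.0 test agent for 48 h. Cells were washed in cold PBS and fixed in 70% ethanol at −20 °C overnight. DNA-content distribution was measured by flow cytometry. Mean ± SD, three independent experiments.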

[10] = tested on: K562; assay: Induction of apoptosis in human K562 cells assessed as late apoptotic cells at 0.5 uM after 48 hrs by annexin V FITC and propidium iodide staining based flow cytometric analysis (reference value: 0.42%); type: functional
[11] = tested on: K562; assay: Induction of apoptosis in human K562 cells assessed as early apoptotic cells at 1 uM after 48 hrs by annexin V FITC and propidium iodide staining based flow cytometric analysis (reference value: 2.13%); type: functional
[12] = tested on: K562; assay: Induction of apoptosis in human K562 cells assessed as necrotic cells at 1 uM after 48 hrs by annexin V FITC and propidium iodide staining based flow cytometric analysis (reference value: 0.69%); type: functional
[13] = tested on: K562; assay: Induction of apoptosis in human K562 cells assessed as early apoptotic cells at 2 uM after 48 hrs by annexin V FITC and propidium iodide staining based flow cytometric analysis (reference value: 2.13%); type: functional
[14] = tested on: K562; assay: Induction of apoptosis in human K562 cells assessed as late apoptotic cells at 2 uM after 48 hrs by annexin V FITC and propidium iodide staining based flow cytometric analysis (reference value: 0.42%); type: functional
[15] = tested on: K562; assay: Induction of apoptosis in human K562 cells assessed as necrotic cells at 2 uM after 48 hrs by annexin V FITC and propidium iodide staining based flow cytometric analysis (reference value: 0.69%); type: functional
[16] = tested on: HepG2; assay: Induction of apoptosis in human HepG2 cells assessed as viable cells at 0.5 uM after 48 hrs by annexin V FITC and propidium iodide staining based flow cytometric analysis (reference value: 93.5%); type: functional; conditions: read-out: Activity
[17] = tested on: HepG2; assay: Induction of apoptosis in human HepG2 cells assessed as early apoptotic cells at 0.5 uM after 48 hrs by annexin V FITC and propidium iodide staining based flow cytometric analysis (reference value: 2.89%); type: functional
[18] = tested on: HepG2; assay: Induction of apoptosis in human HepG2 cells assessed as viable cells at 1 uM after 48 hrs by annexin V FITC and propidium iodide staining based flow cytometric analysis (reference value: 93.5%); type: functional; conditions: read-out: Activity
[19] = tested on: HepG2; assay: Induction of apoptosis in human HepG2 cells assessed as early apoptotic cells at 1 uM after 48 hrs by annexin V FITC and propidium iodide staining based flow cytometric analysis (reference value: 2.89%); type: functional
[20] = tested on: HepG2; assay: Induction of apoptosis in human HepG2 cells assessed as necrotic cells at 1 uM after 48 hrs by annexin V FITC and propidium iodide staining based flow cytometric analysis (reference value: 0.89%); type: functional
[21] = tested on: HepG2; assay: Induction of apoptosis in human HepG2 cells assessed as early apoptotic cells at 2 uM after 48 hrs by annexin V FITC and propidium iodide staining based flow cytometric analysis (reference value: 2.89%); type: functional
[22] = tested on: HepG2; assay: Induction of mitochondrial membrane potential loss in human HepG2 cells after 48 hrs by JC1 staining based flow cytometric analysis; type: functional, cell-based; conditions: dose 0.5-2 µM
Summary of the method: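 K562 and HepG2 cells in 6-well plates were exposed for 48 h at 0, 0.50, 1.0 and 2.0 µM, with DMSO vehicle control. After trypsinization, cells were stained with JC-1 (0.5 mg/mL) at 37 °C in darkness for 30 min, then washed with PBS. Membrane potential was read by flow cytometry. Mean ± SD, three independent experiments.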

[23] = tested on: K562; assay: Induction of apoptosis in human K562 cells assessed as increase in cleaved caspase-3 at 1 uM after 24 hrs by chemiluminescence based apoptosis array method; type: functional, cell-based
Summary of the method: (§1)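 K562 cells were treated with 1 test agent for 24 h. Diluted total-cell lysates were applied to a human apoptosis antibody array covering 35 apoptosis-related proteins for 24 h. Unbound protein was washed off, and arrays were probed with a biotinylated detection antibody for 1 h. Relative expression was read from chemiluminescent signal by digital imaging.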

[24] = tested on: K562; assay: Induction of apoptosis in human K562 cells assessed as increase in Bax protein expression at 1 uM after 24 hrs by chemiluminescence based apoptosis array method; type: functional, cell-based; summary of the method: as §1
[25] = tested on: K562; assay: Induction of apoptosis in human K562 cells assessed as decrease in C-IAP1 protein expression at 1 uM after 24 hrs by chemiluminescence based apoptosis array method; type: functional, cell-based; summary of the method: as §1
[26] = tested on: K562; assay: Induction of apoptosis in human K562 cells assessed as decrease in C-IAP2 protein expression at 1 uM after 24 hrs by chemiluminescence based apoptosis array method; type: functional, cell-based; summary of the method: as §1
[27] = tested on: K562; assay: Induction of apoptosis in human K562 cells assessed as increase in DR4 protein expression at 1 uM after 24 hrs by chemiluminescence based apoptosis array method; type: functional, cell-based; summary of the method: as §1
[28] = tested on: K562; assay: Antiproliferative activity against human K562 cells assessed as reduction in cell viability after 72 hrs by MTT assay; conditions: K562, 72 h
[29] = tested on: HCT-116; assay: Antiproliferative activity against human HCT-116 cells assessed as reduction in cell viability after 72 hrs by MTT assay; conditions: HCT-116, 72 h
[30] = tested on: K562; assay: Induction of apoptosis in human K562 cells after 48 hrs by annexin V FITC and propidium iodide staining based flow cytometric analysis; conditions: dose 0.5-2 µM
[31] = tested on: HepG2 (human); assay: Induction of apoptosis in human HepG2 cells after 48 hrs by annexin V FITC and propidium iodide staining based flow cytometric analysis; conditions: dose 0.5-2 µM

IC50 [28]: 0.95 µM | IC50 [29]: 5.81 µM
SMILES: C=C1C(=O)[C@]23[C@H](OC(=O)CCC(=O)OCCCCCCOc4ccc(-c5cc(=S)ss5)cc4)[C@H]1CC[C@H]2[C@@]12CO[C@@]3(O)[C@@H](O)[C@@H]1C(C)(C)CC[C@@H]2OC(C)=O
selectivity ratio [1]: 20 | selectivity ratio [2]: 20 | selectivity ratio [3]: 20 | Activity [4]: 38.61% | Activity [5]: 10.32% | Activity [6]: 62.64% | Activity [7]: 31.41% | Activity [8]: 27.19% | Activity [9]: 11.5% | Activity [10]: 4.77% | Activity [11]: 11.39% | Activity [12]: 1.16% | Activity [13]: 23.75% | Activity [14]: 27.29% | Activity [15]: 1.57% | viability at 0.5 µM [16]: 76.7% | Activity [17]: 10.52% | viability at 1 µM [18]: 60.5% | Activity [19]: 25.53% | Activity [20]: 1.26% | Activity [21]: 26.44% | Activity [22]: Dose-dependent effect | Activity [23]: Active | Activity [24]: Active | Activity [25]: Active | Activity [26]: Active | Activity [27]: Active | Activity [30]: Dose-dependent effect | Activity [31]: Dose-dependent effect

— ChEMBL document CHEMBL4706489, “Hydrogen sulfide releasing oridonin derivatives induce apoptosis through extrinsic and intrinsic pathways” (Eur J Med Chem, 2020)
